For three compounds, inhibition of growth and IC50 results are on record in ChEMBL document CHEMBL4387724, “2-Pyridineformamide N(4)-ring incorporated thiosemicarbazones inhibit MCF-7 cells by inhibiting JNK pathway” (Bioorg Med Chem Lett, 2019).

Experiment [1] has as its system A-431. Put plainly: Cytotoxicity against human A431 cells assessed as reduction in cell growth at 1 uM incubated for 72 hrs by MTT assay relative to control. Type of experiment: functional. The following applies: A-431, 72 h, read-out: GI. The method in brief:
(§1)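 Cells grown in DMEM with 10% FBS and penicillin-streptomycin at 37 °C, 5% CO2, seeded at 3000 cells/well and attached overnight. Screening series given at 1, 3, 10, 100 μM; follow-up agent at 100 nM–3 μM; both 72 h, with 0.1% DMSO vehicle. MTT (5 mg/mL stock) added for 3 h at 37 °C, formazan dissolved in DMSO, absorbance read at 570 nm. Viability expressed as % of DMSO-treated wells from replicates.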
On the technique in general: Formazan colour is commonly taken as a measure of viable cells.

Experiment [2] concerns MCF7. Put plainly: Cytotoxicity against human MCF7 cells assessed as reduction in cell growth at 3 uM incubated for 72 hrs by MTT assay relative to control. Type of experiment: functional. The following applies: MCF7, 72 h, read-out: GI. The method in brief: as §1
Experiment [3] concerns A-431. Put plainly: Cytotoxicity against human A431 cells assessed as reduction in cell growth at 3 uM incubated for 72 hrs by MTT assay relative to control. The following applies: A-431, 72 h, read-out: GI. Type of experiment: functional. The method in brief:
as §1

Experiment [4] relates to MCF7. Briefly: Cytotoxicity against human MCF7 cells assessed as reduction in cell growth at 10 uM incubated for 72 hrs by MTT assay relative to control. Type of experiment: functional. Conditions: MCF7, 72 h, read-out: GI. In a few lines:
as §1

The subject of experiment [5] is A-375. Briefly: Cytotoxicity against human A375 cells assessed as reduction in cell growth at 1 uM incubated for 72 hrs by MTT assay relative to control. Type of experiment: functional. The following applies: A-375, 72 h, read-out: GI. The method in brief:
as §1

For experiment [6], the system named is A-375. Briefly: Cytotoxicity against human A375 cells assessed as reduction in cell growth at 3 uM incubated for 72 hrs by MTT assay relative to control. Type of experiment: functional. Conditions: A-375, 72 h, read-out: GI. The method in brief: as §1
For experiment [7], the system named is HeLa. Briefly: Cytotoxicity against human HeLa cells assessed as reduction in cell growth at 30 uM incubated for 72 hrs by MTT assay relative to control. Type of experiment: functional. Conditions: read-out: GI.
Experiment [8] has as its system HeLa. Briefly: Cytotoxicity against human HeLa cells assessed as reduction in cell growth incubated for 72 hrs by MTT assay. Type of experiment: functional, cell-based. The method in brief:
as §1

Experiment [9] has as its system A-431. Briefly: Cytotoxicity against human A431 cells assessed as reduction in cell growth at 10 uM incubated for 72 hrs by MTT assay relative to control. Type of experiment: functional. The following applies: A-431, 72 h, read-out: GI. The method in brief:
as §1

For experiment [10], the system named is HeLa. Put plainly: Cytotoxicity against human HeLa cells assessed as reduction in cell growth at 100 uM incubated for 72 hrs by MTT assay relative to control. Type of experiment: functional. The following applies: read-out: GI. In a few lines:
as §1

For experiment [11], the system named is A-375. Put plainly: Cytotoxicity against human A375 cells assessed as reduction in cell growth at 100 uM incubated for 72 hrs by MTT assay relative to control. The following applies: A-375, 72 h, read-out: GI. Type of experiment: functional. In a few lines: as §1
Experiment [12] relates to HeLa. Briefly: Cytotoxicity against human HeLa cells assessed as reduction in cell growth at 1 uM incubated for 72 hrs by MTT assay relative to control. The following applies: read-out: GI. Type of experiment: functional. The method in brief:
as §1

The subject of experiment [13] is MCF7. Briefly: Cytotoxicity against human MCF7 cells assessed as reduction in cell growth incubated for 72 hrs by MTT assay. Type of experiment: functional, cell-based. Conditions: MCF7, 72 h. In a few lines:
as §1

For experiment [14], the system named is A-375. Put plainly: Cytotoxicity against human A375 cells assessed as reduction in cell growth incubated for 72 hrs by MTT assay. Type of experiment: functional, cell-based. Conditions: A-375, 72 h. The method in brief: as §1
In experiment [15] the test system is MCF7. Put plainly: Cytotoxicity against human MCF7 cells assessed as reduction in cell growth at 100 uM incubated for 72 hrs by MTT assay relative to control. The following applies: MCF7, 72 h, read-out: GI. Type of experiment: functional. The method in brief: as §1
Experiment [16] has as its system HeLa. Briefly: Cytotoxicity against human HeLa cells assessed as reduction in cell growth at 10 uM incubated for 72 hrs by MTT assay relative to control. Type of experiment: functional. Conditions: read-out: GI. The method in brief: as §1
Experiment [17] has as its system MCF7. Briefly: Cytotoxicity against human MCF7 cells assessed as reduction in cell growth at 1 uM incubated for 72 hrs by MTT assay relative to control. The following applies: MCF7, 72 h, read-out: GI. Type of experiment: functional. The method in brief: as §1
Experiment [18] has as its system A-431. Briefly: Cytotoxicity against human A431 cells assessed as reduction in cell growth incubated for 72 hrs by MTT assay. The following applies: A-431, 72 h. Type of experiment: functional, cell-based. The method in brief:
as §1

Experiment [19] has as its system A-431. Briefly: Cytotoxicity against human A431 cells assessed as reduction in cell growth at 100 uM incubated for 72 hrs by MTT assay relative to control. Type of experiment: functional. Conditions: A-431, 72 h, read-out: GI. In a few lines: as §1
For experiment [20], the system named is HeLa. Put plainly: Cytotoxicity against human HeLa cells assessed as reduction in cell growth at 3 uM incubated for 72 hrs by MTT assay relative to control. Type of experiment: functional. Conditions: read-out: GI. In a few lines:
as §1

The subject of experiment [21] is A-375. Briefly: Cytotoxicity against human A375 cells assessed as reduction in cell growth at 10 uM incubated for 72 hrs by MTT assay relative to control. Type of experiment: functional. Conditions: A-375, 72 h, read-out: GI. In a few lines: as §1
Experiment [22] has as its system A-375. Put plainly: Cytotoxicity against human A375 cells assessed as reduction in cell growth at 30 uM incubated for 72 hrs by MTT assay relative to control. Type of experiment: functional. Conditions: A-375, 72 h, read-out: GI.
Experiment [23] relates to A-431. Briefly: Cytotoxicity against human A431 cells assessed as reduction in cell growth at 30 uM incubated for 72 hrs by MTT assay relative to control. Type of experiment: functional. The following applies: A-431, 72 h, read-out: GI.
For experiment [24], the system named is MCF7. Put plainly: Cytotoxicity against human MCF7 cells assessed as reduction in cell growth at 30 uM incubated for 72 hrs by MTT assay relative to control. Type of experiment: functional. The following applies: MCF7, 72 h, read-out: GI.

As to `N/C(=N\NC(=S)N1CCN(c2ccccn2)CC1)c1ccc(F)cn1`, the inhibition of growth at 1 µM was 31.1% in the experiment with A-431 [1], 49.3% in the experiment on A-375 [5], 22.5% in the experiment with HeLa [12] and 13.4% in the experiment with MCF7 [17]. The inhibition of growth at 3 µM worked out at 27.1% in the experiment with MCF7 [2], 43% with A-431 [3], 53.1% in the experiment on A-375 [6] and 77.3% in the experiment with HeLa [20]. For the same compound, the inhibition of growth at 10 µM was 35.8% with MCF7 [4], 47.4% in the experiment with A-431 [9], 80% with HeLa [16] and 56.8% in the experiment on A-375 [21]. Besides, the inhibition of growth at 30 µM in the experiment on HeLa [7] was determined as 87%; in the experiment on A-375 [22], 73.2%; with A-431 [23], 62.3%; with MCF7 [24], 58.6%. The IC50 with HeLa [8] is 2000 nM; in the experiment with MCF7 [13] it was 22000 nM; in the experiment with A-375 [14] it was 1400 nM; in the experiment with A-431 [18], 13400 nM. The inhibition of growth at 100 µM with HeLa [10] is 83%; in the experiment on A-375 [11], 76.2%; in the experiment with MCF7 [15], 74.3%; in the experiment on A-431 [19], 77.1%.

For the compound `N/C(=N\NC(=S)N1CCCCCC1)c1ccccn1`, the inhibition of growth at 1 µM with A-431 [1] was determined as 18.8%; in the experiment with A-375 [5], 67%; with HeLa [12], 21.3%; in the experiment with MCF7 [17] it was 25.3%. The inhibition of growth at 3 µM with MCF7 [2] was found to be 56%; in the experiment with A-431 [3], 50.3%; in the experiment on A-375 [6], 78.6%; with HeLa [20] it was 36.6%. In addition, the inhibition of growth at 10 µM stood at 62.2% in the experiment on MCF7 [4], 67% in the experiment on A-431 [9], 67.4% with HeLa [16] and 86.5% in the experiment on A-375 [21]. The inhibition of growth at 30 µM with HeLa [7] turned out to be 82.9%; in the experiment on A-375 [22], 90%; in the experiment on A-431 [23] it was 72.3%; with MCF7 [24], 76.5%. Further, the IC50 in the experiment on HeLa [8] turned out to be 6000 nM; with MCF7 [13], 2600 nM; with A-375 [14] it was 740 nM; in the experiment on A-431 [18], 3000 nM. The inhibition of growth at 100 µM with HeLa [10] is 88.7%; in the experiment with A-375 [11], 89%; with MCF7 [15] it was 84%; with A-431 [19], 77.5%.

`N/C(=N\NC(=S)N1CCOCC1)c1ccc(F)cn1`: the inhibition of growth at 1 µM in the experiment on A-431 [1] was found to be 31.8%; in the experiment with A-375 [5], 44.5%; with HeLa [12], 21.4%; with MCF7 [17], 12.4%. Also, the inhibition of growth at 3 µM with MCF7 [2] came to 33.9%; with A-431 [3] it was 47%; with A-375 [6], 66.4%; with HeLa [20], 59.7%. Further, the inhibition of growth at 10 µM came out at 39.5% with MCF7 [4], 66.9% in the experiment on A-431 [9], 81.9% in the experiment with HeLa [16] and 70.3% in the experiment on A-375 [21]. Also, the inhibition of growth at 30 µM with HeLa [7] stood at 84.5%; in the experiment with A-375 [22] it was 85.9%; in the experiment with A-431 [23], 82.3%; with MCF7 [24], 56.7%. The IC50 stood at 1700 nM in the experiment on HeLa [8], 22100 nM in the experiment on MCF7 [13], 1500 nM in the experiment on A-375 [14] and 4000 nM in the experiment on A-431 [18]. For the same compound, the inhibition of growth at 100 µM was 81.2% in the experiment on HeLa [10], 86.2% in the experiment on A-375 [11], 61.5% in the experiment on MCF7 [15] and 85.6% with A-431 [19].

As a reminder, the IC50 is the concentration that inhibits the measured activity by half.
